The values that follow come from ChEMBL document CHEMBL1132594, “Discovery of 6-oxo-3-(2-phenylpyrazolo[1,5-a]pyridin-3-yl)-1(6H)- pyridazinebutanoic acid (FK 838): a novel non-xanthine adenosine A1 receptor antagonist with potent diuretic activity” (J Med Chem, 1999).

A short description of series [1]: Oral bioavailability in rat (fasted). Type of series: ADME, organism-based. The conditions noted are these: in vivo. In short, it runs like this:
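Fasted rats given a single oral dose of compound suspended in 0.5% methyl cellulose solution, 3.2 or 10 mg/kg depending on compound, n = 3–4 per group.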

A short description of series [2]: solubility in water (ug/mL) at 37 degree C. Type of series: physicochemical. The conditions noted are these: read-out: S. In short, it runs like this:
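Aqueous solubility measured in water at 37 °C; sodium salt form used for one compound.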

The target in series [3] is T1, Adenosine receptor A1 (Homo sapiens, UniProt P30542).
T1 sequence (P30542 whole entry): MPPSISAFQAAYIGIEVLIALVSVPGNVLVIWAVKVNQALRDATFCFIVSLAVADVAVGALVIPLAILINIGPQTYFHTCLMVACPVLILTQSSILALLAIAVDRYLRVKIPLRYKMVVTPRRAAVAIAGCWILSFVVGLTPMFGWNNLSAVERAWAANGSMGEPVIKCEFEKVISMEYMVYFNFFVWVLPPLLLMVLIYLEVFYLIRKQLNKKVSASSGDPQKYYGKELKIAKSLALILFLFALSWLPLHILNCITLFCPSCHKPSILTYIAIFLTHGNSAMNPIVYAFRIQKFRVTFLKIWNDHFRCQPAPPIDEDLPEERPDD
Nature of the series: Adenosine A1 receptor binding using [3H]DPCPX in human cortical membranes. Type of series: cell membranes.

Series [4] concerns the target T2, Adenosine receptor A1 (Rattus norvegicus, UniProt P25099).
T2 sequence (P25099 whole entry): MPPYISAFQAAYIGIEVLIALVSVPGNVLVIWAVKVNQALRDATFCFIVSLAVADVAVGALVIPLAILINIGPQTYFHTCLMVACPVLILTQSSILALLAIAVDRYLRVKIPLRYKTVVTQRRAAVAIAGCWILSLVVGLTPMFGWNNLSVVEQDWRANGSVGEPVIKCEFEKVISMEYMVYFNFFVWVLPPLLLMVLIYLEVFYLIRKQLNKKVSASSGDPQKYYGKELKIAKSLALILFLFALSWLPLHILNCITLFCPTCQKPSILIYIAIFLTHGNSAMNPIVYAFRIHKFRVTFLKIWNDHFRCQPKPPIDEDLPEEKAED
In words: Adenosine A1 receptor binding using [3H][…] in rat cortical membranes. Type of series: cell membranes. In short, it runs like this: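 Displacement of [3H]DPCPX binding in rat cortical membranes. Values are means ± 95% confidence limits from at least three independent experiments.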

Series [5] relates to Rattus norvegicus. Nature of the series: Diuretic activity was measured in saline (20mL/kg, po)-loaded rat as sodium output at 0.32 mg/kg dose po. Type of series: functional, Urine. In short, it runs like this: (§1)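 Male Sprague–Dawley rats, food withheld 18 h, saline-loaded (20 mL/kg po), then given compound orally as a suspension in 0.5% methyl cellulose; vehicle-dosed controls. Urine collected over 6 h for volume (mL/kg), Na+ and K+ output (μequiv/kg). n = 3 (n = 1 for some vehicle groups); means ± SEM, significance vs vehicle at p < 0.05 / p < 0.01.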

For series [6], the system named is Rattus norvegicus. Nature of the series: Diuretic activity was measured in saline (20mL/kg, po)-loaded rat as sodium output at 1 mg/kg dose po. Type of series: functional, Urine. The method, boiled down: as §1
The test system of series [7] is Rattus norvegicus. Nature of the series: Diuretic activity was measured in saline (20mL/kg, po)-loaded rat as sodium output at 10 mg/kg dose po. Type of series: functional, Urine. The method, boiled down:
as §1

The test system of series [8] is Rattus norvegicus. Nature of the series: Diuretic activity was measured in saline (20mL/kg, po)-loaded rat as sodium output at 3.2 mg/kg dose po. Type of series: functional, Urine. The method, boiled down: as §1
Series [9] relates to Rattus norvegicus. Nature of the series: Diuretic activity was measured in saline (20mL/kg, po)-loaded rat as potassium output at 1 mg/kg dose po. Type of series: functional, organism-based. On the set-up: dose 1 mg/kg. The conditions noted are these: Urine. In short, it runs like this: as §1
Series [10] concerns Rattus norvegicus. Nature of the series: Diuretic activity was measured in saline (20mL/kg, po)-loaded rat as potassium output at 10 mg/kg dose po. Type of series: functional, organism-based. The settings on record: Urine. On the set-up: dose 10 mg/kg. The method, boiled down: as §1
Series [11] concerns Rattus norvegicus. Nature of the series: Diuretic activity was measured in saline (20mL/kg, po)-loaded rat as potassium output at 3.2 mg/kg dose po. Type of series: functional, organism-based. On the set-up: dose 3.2 mg/kg. The settings on record: Urine. In short, it runs like this:
as §1

In series [12] the test system is Rattus norvegicus. Nature of the series: Diuretic activity was measured in saline (20mL/kg, po)-loaded rat as urine volume collected for 6 hr at 0.32 mg/kg dose po. Type of series: functional. The method, boiled down: as §1
Series [13] deals with Rattus norvegicus. In words: Diuretic activity was measured in saline (20mL/kg, po)-loaded rat as urine volume collected for 6 hr at 10 mg/kg dose po. Type of series: functional. In short, it runs like this:
as §1

The subject of series [14] is Rattus norvegicus. Nature of the series: Diuretic activity was measured in saline (20mL/kg, po)-loaded rat as urine volume collected for 6 h at 3.2 mg/kg dose po. Type of series: functional. The method, boiled down:
as §1

Series [15] deals with Rattus norvegicus. In words: Diuretic activity was measured in saline (20mL/kg, po)-loaded rat as urine volume collected for 6 hr at 1 mg/kg dose po. Type of series: functional. In short, it runs like this: as §1
Series [16] concerns the target Adenosine A2 receptor (Rattus norvegicus, UniProt P29276+P30543). Nature of the series: Adenosine A2 receptor binding using [3H]CGS-21680 in rat striatal membranes. Type of series: cell membranes, Striatum, Membrane. In short, it runs like this: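 Radioligand displacement of [3H]CGS 21680 from rat striatal membranes. Values are means ± 95% confidence limits from at least three independent experiments.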

The target of series [17] is T2, Adenosine receptor A1. Nature of the series: Adenosine A1 receptor using [3H][…] in rat cortical membranes. Type of series: cell membranes.
For series [18], the system named is Rattus norvegicus. In words: Diuretic activity was measured in saline (20mL/kg, po)-loaded rat as sodium output at 0.032 mg/kg dose po. Type of series: functional, Urine. In short, it runs like this:
as §1

Series [19] relates to Rattus norvegicus. Nature of the series: Diuretic activity was measured in saline (20mL/kg, po)-loaded rat as sodium output at 0.1 mg/kg dose po. Type of series: functional, Urine. In short, it runs like this:
as §1

The subject of series [20] is Rattus norvegicus. Nature of the series: Diuretic activity was measured in saline (20mL/kg, po)-loaded rat as urine volume collected for 6 hr at 0.032 mg/kg dose po. Type of series: functional. In short, it runs like this: as §1
Series [21] concerns Rattus norvegicus. In words: Diuretic activity was measured in saline (20mL/kg, po)-loaded rat as urine volume collected for 6 hr at 0.1 mg/kg dose po. Type of series: functional. The method, boiled down: as §1
Series [22] deals with T3, Adenosine receptor A1 (Rattus norvegicus) (UniProt P25099).
T3 sequence (whole entry): T2 sequence (P25099 whole entry)

In brackets after ≈: the same amount, converted by molar mass.

Consider `O=C(/C=C/c1c(-c2ccccc2)nn2ccccc12)N1CCCC[C@@H]1CCO` [FK453], for which the bioavailability (in general, the share of a dose that reaches the circulation, judged against a reference dose that is usually intravenous) in [1] was 8.8%. Moreover, the solubility in series [2] was found to be 11.9 µg/mL (≈ 0.0317 mM). The Ki in series [3] and in series [4] was 490 pM in each case. For the same compound, the Na in [5] is recorded as 2350 u equiv kg-1; in series [6], 3290 u equiv kg-1; in series [7] it was 5820 u equiv kg-1; in [8], 4110 u equiv kg-1. Further, the values for the K in series [9], in series [10] and in series [11] were 833 u equiv kg-1, 1070 u equiv kg-1 and 831 u equiv kg-1, respectively. Besides, the Urine volume stood at 18 mL/kg in series [12], 44.4 mL/kg in series [13], 31.9 mL/kg in series [14] and 24.6 mL/kg in [15].

`Cn1nc(-c2c(-c3ccccc3)nn3ccccc23)ccc1=O`: in series [7], the Na is 4870 u equiv kg-1. In series [10], the K was 891 u equiv kg-1. In series [13], this compound had a Urine volume of 30 mL/kg.

With `O=C(O)CCCCn1nc(-c2c(-c3ccccc3)nn3ccccc23)ccc1=O`, the Na in [7] is recorded as 4510 u equiv kg-1. In [10], this compound gave a K of 977 u equiv kg-1. The compound also returned a Urine volume in series [13] of 36.3 mL/kg.

Regarding `c1ccc(-c2nn3ccccc3c2-c2ccnnc2)cc1`, the Na turned out to be 2800 u equiv kg-1 in [6], 5110 u equiv kg-1 in [7] and 3770 u equiv kg-1 in [8]. Further, the K in series [9] stood at 569 u equiv kg-1; in [10], 907 u equiv kg-1; in [11], 667 u equiv kg-1. The Urine volume was 38 mL/kg in [13], 29.5 mL/kg in [14] and 23.8 mL/kg in [15].

In the case of `O=C(O)CCCn1nc(-c2c(-c3ccccc3)nn3ccccc23)ccc1=O`, in series [1], the bioavailability amounted to 78%. Moreover, the solubility in series [2] is 10000 µg/mL (≈ 26.7 mM). Moreover, the “Log Ki” value in series [16] is reported as -5.92. In series [17], the Ki (in general, the equilibrium dissociation constant of an inhibitor or competing ligand from its target) is 6610 pM. In addition, the Na is 2390 u equiv kg-1 in series [18], 3860 u equiv kg-1 in series [19], 5260 u equiv kg-1 in [6] and 5680 u equiv kg-1 in series [7]. The K in series [9] was 967 u equiv kg-1; in series [10], 1150 u equiv kg-1. The Urine volume in series [20] was determined as 15.6 mL/kg; in series [21], 26.4 mL/kg; in series [22], 26.4 mL/kg. This compound registered a UV in series [13] of 38.6 mL/kg.

The compound `CCCn1nc(-c2c(-c3ccccc3)nn3ccccc23)ccc1=O` yielded a Na in series [7] of 5510 u equiv kg-1. This compound came in with a K in series [10] of 972 u equiv kg-1. This compound also had a Urine volume in series [13] of 36.8 mL/kg.

Regarding `O=C(O)CCn1nc(-c2c(-c3ccccc3)nn3ccccc23)ccc1=O`, the Na in series [6] amounted to 3350 u equiv kg-1; in [7], 5260 u equiv kg-1; in series [8], 4860 u equiv kg-1. Also, the values for the K in series [9], in series [10] and in series [11] were 790 u equiv kg-1, 901 u equiv kg-1 and 904 u equiv kg-1, respectively. The Urine volume in [13] was 31.4 mL/kg; in series [14], 28.1 mL/kg; in series [15], 19.1 mL/kg.

Regarding `Oc1ccc(-c2c(-c3ccccc3)nn3ccccc23)nn1`, in series [7], the Na is recorded as 4640 u equiv kg-1. In series [10], this compound came in with a K of 826 u equiv kg-1. In series [13], this compound yielded a Urine volume of 33.3 mL/kg.

For the compound `O=c1ccc(-c2c(-c3ccccc3)nn3ccccc23)nn1CCCO`, the Na in series [7] is 5160 u equiv kg-1. Moreover, the K in [10] was found to be 964 u equiv kg-1. Moreover, the Urine volume in series [13] came out at 37.9 mL/kg.

In the case of `c1ccc(-c2nn3ccccc3c2-c2ccncc2)cc1`, the Na in series [7] is 5110 u equiv kg-1. The compound also displayed a K in series [10] of 975 u equiv kg-1. For the same compound, in series [13], the Urine volume turned out to be 34.2 mL/kg.

`O=c1ccc(-c2c(-c3ccccc3)nn3ccccc23)nn1CCO` had a Na in [7] of 5930 u equiv kg-1. In [10], the K was 942 u equiv kg-1. In series [13], the Urine volume came out at 40.4 mL/kg.
